KCNQ1 pot: human KCNQ1 channel potentiation or activation; P51787; 0.35% of 310,000 active; AID 2648; CHO-K1 KCNQ1, thallium flux FluxOR fluorescence; hits give high values; B-score at 10 µM;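 active = fluorescence ratio B-score, a plate-corrected score, at least three library SD, with initial intensity B-score within 5 SD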
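Assay system: CHO-K1 cells stably expressing KCNQ1; Medium: assay buffer with matched DMSO; Also added: K+/Tl+ depolarizing stimulus; Dosing: single dose; Timing: dye 90 min, compound 20 min, room temperature; Measured by: kinetic FluxOR thallium fluorescence, 10-s 1-Hz baseline, 110-s post-stimulus read; Read-out: peak-minus-minimum fluorescence over initial fluorescence, negative-control normalized, B-scored.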
KCNK9 block: human KCNK9 channel inhibition. 1.2% of 310,000 active. Q9NPC2. HEK293 KCNK9, FluxOR thallium flux fluorescence; hits give low values. B-score at 10 µM;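 active = ratio B-score over 3 SD below the library mean, with starting fluorescence within 5 SD of its mean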;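 note: negative B-score means less thallium flux so channel inhibition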
KCNQ1 inh: blocks the human KCNQ1 potassium channel. P51787. CHO-K1 KCNQ1, FluxOR thallium flux fluorescence; hits give high values. B-score at 10 µM. 1.3% of 310,000 active. AID 2642;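 active = compounds whose thallium flux B-score, printed positive for inhibition, exceeds three library SD while starting fluorescence stays within three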;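 note: channel opened by potassium depolarization with thallium stimulus after 20 min compound exposure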
KCNK3 inh: human KCNK3 channel inhibition, primary screen; CHO-KCNK3 thallium flux, FluxOR fluorescence; hits give low values; AID 602410; B-score at 10 µM; 0.84% of 340,000 active; O14649;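 active = B-score under library mean minus 4 SD, starting fluorescence ratio at most library mean plus 5 SD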;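 note: more negative B-score means stronger inhibition of thallium flux through KCNK3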
hERG rescue: compounds protecting human hERG from proarrhythmic drug block | CHO-hERG, FluxOR thallium flux, dofetilide IC70 present | activation (rescue from dofetilide block), less the hit threshold, % at 10 µM | 0.51% of 310,000 active | AID 1511 | Q12809;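 active = activation above the mean of controls blocked by dofetilide plus 5 SD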;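 note: thallium influx through hERG after potassium depolarization seen as dye fluorescence rise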
Kir21 inh: Kir2.1 (mouse) channel inhibition | B-score at 10 µM | 0.85% of 310,000 active | HEK293-Kir2.1, FluxOR thallium flux fluorescence; hits give low values;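 active = fluorescence ratio B-score at or below minus 3 SD of library scores, with starting-brightness B-score within 2 SD, cut at about -4.2 in these data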;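 note: channel flux triggered by added potassium and thallium sulfate stimulus; B-score of peak minus minimum fluorescence over baseline after thallium stimulus; more negative B-score means stronger Kir2.1 block with less thallium influx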
Target sequence (P35561 whole entry, looked up): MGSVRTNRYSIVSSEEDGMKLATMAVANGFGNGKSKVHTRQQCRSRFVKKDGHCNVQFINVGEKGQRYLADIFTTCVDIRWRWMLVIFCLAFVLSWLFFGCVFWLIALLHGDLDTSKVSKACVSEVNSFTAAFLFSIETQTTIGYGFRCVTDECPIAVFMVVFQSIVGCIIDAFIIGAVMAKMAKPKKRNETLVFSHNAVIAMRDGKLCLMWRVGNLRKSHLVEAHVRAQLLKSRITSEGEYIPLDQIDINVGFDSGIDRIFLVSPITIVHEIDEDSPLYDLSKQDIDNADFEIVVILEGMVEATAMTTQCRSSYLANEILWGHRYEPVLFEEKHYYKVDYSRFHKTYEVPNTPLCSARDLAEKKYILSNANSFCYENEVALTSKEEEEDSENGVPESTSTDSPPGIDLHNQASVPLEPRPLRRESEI
An asterisk follows results filed as active; i = inactive; . = no result shown. The list is not random: actives were taken first. Their share in the collection is about 3.7%.

SMILES	KCNQ1 pot	KCNK9 block	KCNQ1 inh	KCNK3 inh	hERG rescue	Kir21 inh
Cc1ccc(S(=O)(=O)N2CCOCC2)cc1NC(=O)COc1cccc(Oc2ccccc2)c1	i	i	6*	i	-12	-0.74
CC1CN=C(N(C(=S)Nc2ccccc2)c2cccc(C(F)(F)F)c2)S1 (centres undefined)	i	i	i	i	-12	-2.2
O=C(CN(C(=O)CCC(=O)Nc1ccccn1)c1ccc(F)cc1)NCc1ccc(F)cc1	i	i	i	i	-8	-0.56
CCOC(=O)C1=CN(Cc2ccco2)S(=O)(=O)NC1c1ccc(F)c(Cl)c1 (centres undefined)	.	.	.	i	.	.
CCC(C)Sc1cc(-c2nc3ccc(Cl)cn3c2NC2CCCCC2)ccc1OC (centres undefined)	.	.	.	i	.	.
COc1ccc(CCNC(=O)c2cc(C(=O)c3cc(Cl)ccc3O)cn(CCc3ccc(OC)cc3)c2=O)cc1	i	i	8*	i	-22	0.36
Cc1csc2c(N3CCN(C(=O)NC(C)(C)C)CC3)ncnc12	i	i	i	i	-5	0.74
CC(=O)N1N=C(c2cccc([N+](=O)[O-])c2)OC1c1ccc(Br)cc1 (centres undefined)	i	-7*	i	i	-5	0.8
O=C(NCC(c1ccco1)N1CCc2ccccc2C1)c1cccc(F)c1 (centres undefined)	i	i	i	i	-13	-1.9
N/C(=N\OC(=O)c1ccccc1Br)c1cccc([N+](=O)[O-])c1	i	-7.1*	i	i	-7	2.4
COC(=O)C1=C(C)N(Cc2ccccc2)C(=NCCc2cccnc2)N[C@H]1c1ccc(Br)cc1	.	.	.	i	.	.
COc1ccc(CSCCNC(=S)Nc2ccccc2)cc1Cl	i	i	i	i	-7	-3
Clc1ccc(Nc2ccc(Cl)nn2)cc1	i	i	i	i	5.9*	0.7
CS(=O)(=O)N1CCN(C(=O)C2c3ccccc3Oc3ccccc32)CC1	i	i	i	i	-8	-0.57
O=[N+]([O-])c1ccc(S(=O)(=O)NCC2CC3CCC2C3)cc1 (centres undefined)	i	i	7*	i	-3	-0.44
Cc1cc(C(=O)N2CCCC(N3CCN(c4cccc(Cl)c4)CC3)C2)nn1C (centres undefined)	i	i	i	i	-6	0.57
Nc1cc(=O)[nH]c(SCc2nc3ccccc3n2Cc2ccccc2)n1	i	i	i	i	6.1*	0.16
Cc1cccc(/C=C/C(=O)c2ccc([N+](=O)[O-])o2)c1	i	i	8*	i	-17	-1.2
O=C(O)C1=C[C@@H](C2CCCCC2)C[C@@H](OCc2ccc(CO)cc2)O1	i	i	i	i	-5	0.15
CCOP(=O)(OCC)c1nc(-c2ccc(C)cc2)oc1N1CCOCC1	i	i	i	i	-3	-0.81
FC(F)(F)c1ccc(N=Cc2sc(N3CCOCC3)nc2-c2ccccc2)cc1	i	i	i	i	0	1
CCn1c(C)nc2cc(C(=O)NN=Cc3ccc([N+](=O)[O-])cc3)ccc21	.	.	.	i	.	.
CCOc1ccc(/C=C2\SC(=S)N(CCC(=O)Nc3ccc(C(=O)O)cc3)C2=O)cc1	i	i	i	i	-9	-1.7
Fc1cccc(CO/N=C/c2c(-c3ccccc3)nc3ccc(Cl)cn23)c1	i	-6.6*	i	i	6.7*	-0.09
COc1ccc(-c2nc(-c3ccccc3)c(-c3cccs3)[nH]2)cc1OC	i	i	i	i	-21	1.1
SMILES	KCNQ1 pot	KCNK9 block	KCNQ1 inh	KCNK3 inh	hERG rescue	Kir21 inh
COc1ccc(C(=O)NC(=S)Nc2ccc(CN3CCCCC3)cc2)cc1Cl	i	i	i	i	-23	-0.48
CCCCCNCC(=O)Nc1cccc(C(=O)Nc2cccc(C(F)(F)F)c2)c1	i	i	6*	i	-28	0.01
C/C(N)=C(/C#N)C(=O)COC(=O)CC1CCCC1	i	i	i	i	-9	-0.13
Cc1cc(/C(N)=N/OC(=O)Nc2ccc(Cl)cc2)no1	i	i	i	i	-1	-0.99
O=C(c1ccoc1)N1CCC2(CC1)Oc1ccc(F)cc1C(=O)C21CC(c2ccc(Cl)cc2)=NO1 (centres undefined)	i	i	i	i	-6	0.71
COc1ccc(-c2sc(Nc3ccccc3)n[n+]2-c2ccc(F)cc2)c(OC)c1OC	i	i	7*	i	-18	-2.4
Cc1ccsc1CN(C(=O)c1ccc([N+](=O)[O-])cc1)C1CCS(=O)(=O)C1 (centres undefined)	i	i	i	i	-2	-0.9
CN1CCN(c2cc(N3CCc4ccccc4C3)c(F)cc2[N+](=O)[O-])CC1	i	i	i	i	-23	-4.7*
Cc1nc2cc(F)ccc2n1C1CCN(S(=O)(=O)c2ccccc2)CC1	i	i	i	i	-4	0.16
CN(C(=O)C1CCCCC1)C1CCS(=O)(=O)C1 (centres undefined)	i	i	i	i	-6	-0.03
CC(C)=CCc1c(O)c(CC=C(C)C)c2c(c1O)C(=O)CC(c1ccc(O)cc1)O2 (centres undefined)	i	i	8*	i	-4	-0.37
N#C/C(=C\c1ccc(O)c([N+](=O)[O-])c1)c1nc2ccccc2s1	i	i	6*	i	-9	0.72
COc1cc(/C=C2/C(=N)N3C(SC)=NSC3=NC2=O)ccc1OC(=O)c1ccco1	i	i	i	i	-2	-4.6*
CCNc1nc(NC(C)C)nc(N(C#N)Cc2ccccc2)n1	i	-7.3*	i	i	-2	-0.62
CC1(C)OC(=O)N(c2ccccc2)C12C=Cc1cc(Br)ccc1O2 (centres undefined)	i	-7.2*	i	i	-7	-0.74
COc1cc(F)ccc1S(=O)(=O)n1c(C)nc2ccccc21	i	i	i	i	-6	-6.5*
Cc1nc(-c2nc(-c3c(C(=O)NNC(=O)c4ccc(Cl)cc4)noc3C)cs2)cs1	17*	i	i	i	3	-0.11
O=C(NC(=S)NNC(=O)[C@H]1C[C@@H]1c1ccccc1)c1ccc(F)cc1	i	i	6*	i	-23	0.01
CCOc1ccccc1C=C1SC(=S)N(CC)C1=O	.	.	.	-9.7*	.	.
CCCCOc1cc(=O)[nH]c(=O)[nH]1	i	i	i	i	4.7*	2
CC[C@H](C)/C=C/C1=CC2=C(Cl)C(=O)[C@@]3(C)OC(=O)C(C(=O)[C@H](C)[C@@H](C)O)=C3C2=CO1	i	i	6*	i	-30	-0.61
O=C(NC(=S)Nc1ccccc1N1CCCC1)c1cccs1	17*	i	i	i	3	-1.4

Screening data as filed in PubChem.
